An excerpt weighted towards active compounds, which were near 2.3% of everything screened.
TRPC4 agonist = activators of mouse TRPC4 channel, primary screen, Fluo4 calcium, HEK293 TRPC4beta/mu-opioid cells; Short transient receptor potential channel 4 (Mus musculus), Q9QUQ5; Fluo4 calcium fluorescence; hits give high values; B-score at 10 µM; actives 0.49% (n = 310,000);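 active = B-score above 5 SD of library B-scores, and initial fluorescence ratio not above library mean plus 5 SD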;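 note: positive B-score marks a calcium rise read as TRPC4 activation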
Target sequence (Q9QUQ5 whole entry, looked up): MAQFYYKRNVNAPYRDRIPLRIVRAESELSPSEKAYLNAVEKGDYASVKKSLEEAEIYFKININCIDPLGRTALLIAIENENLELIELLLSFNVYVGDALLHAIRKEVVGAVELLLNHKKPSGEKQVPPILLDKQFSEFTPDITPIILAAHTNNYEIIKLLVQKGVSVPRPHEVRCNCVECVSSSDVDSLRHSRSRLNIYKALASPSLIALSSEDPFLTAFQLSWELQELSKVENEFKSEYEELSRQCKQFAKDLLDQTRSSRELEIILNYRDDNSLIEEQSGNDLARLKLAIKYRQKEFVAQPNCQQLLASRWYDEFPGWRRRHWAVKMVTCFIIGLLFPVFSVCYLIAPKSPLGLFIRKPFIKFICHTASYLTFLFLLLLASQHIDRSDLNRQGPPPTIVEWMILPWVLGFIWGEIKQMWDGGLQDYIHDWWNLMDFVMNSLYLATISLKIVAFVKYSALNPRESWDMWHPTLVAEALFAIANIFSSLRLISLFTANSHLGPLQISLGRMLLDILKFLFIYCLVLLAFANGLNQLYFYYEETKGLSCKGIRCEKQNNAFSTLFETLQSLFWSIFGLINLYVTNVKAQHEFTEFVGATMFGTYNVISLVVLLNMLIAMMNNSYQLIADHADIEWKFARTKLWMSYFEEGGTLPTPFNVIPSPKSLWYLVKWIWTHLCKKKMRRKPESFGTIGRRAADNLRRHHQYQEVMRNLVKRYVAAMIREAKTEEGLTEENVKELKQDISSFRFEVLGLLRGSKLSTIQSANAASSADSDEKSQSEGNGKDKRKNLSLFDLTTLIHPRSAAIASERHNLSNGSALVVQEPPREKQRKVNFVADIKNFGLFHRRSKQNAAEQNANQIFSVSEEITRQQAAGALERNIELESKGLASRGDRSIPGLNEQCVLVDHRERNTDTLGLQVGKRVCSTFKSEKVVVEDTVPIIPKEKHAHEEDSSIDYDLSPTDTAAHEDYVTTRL
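System: HEK293 cells stably co-expressing mouse TRPC4beta and mu-opioid receptor; Schedule: Fluo4 dye loading 45 min at room temperature, 110 s recording; Detection: Fluo4 fluorescence, kinetic; Evaluation: B-scored integrated calcium fluorescence ratio; Controls: buffer (low) and maximal DAMGO (high).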
TRPC6 inhibitor = mouse TRPC6 channel inhibitors, primary screen, cell-based, HEK293, membrane potential dye; ACh-evoked depolarization; hits give low values; B-score at 10 µM; actives 1.1% (n = 310,000);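 active = B-score under library mean minus 3 SD, initial fluorescence not abnormally high, positive integrated signal ratio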;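 note: B-score derived from integrated fluorescence ratio over the kinetic read; more negative B-score means stronger inhibition of depolarization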
TRPC6 activator = mouse TRPC6 channel activators, primary screen, cell-based, HEK293, membrane potential dye; Short transient receptor potential channel 6 (Mus musculus), Q61143; HEK293-TRPC6 membrane potential dye fluorescence; hits give high values; B-score at 10 µM; actives 0.13% (n = 310,000); AID 2550, 2010;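 active = B-score of the integrated fluorescence ratio above library mean plus 3 SD, and starting fluorescence ratio within library mean plus 5 SD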;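 note: higher score means more depolarization so channel activation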
TRPC4 block = inhibitors of mouse TRPC4 channel, primary screen, Fluo4 calcium, HEK293 TRPC4beta/mu-opioid cells; DAMGO-evoked Fluo4 calcium flux; hits give low values; actives 0.39% (n = 300,000); B-score at 10 µM; Short transient receptor potential channel 4 (Mus musculus), Q9QUQ5; AID 2247, 2010;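 active = B-score over 3 SD under the library average, no early fluorescence shift, positive overall ratio signal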
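Material: HEK293 cells with stable TRPC4beta plus mu-opioid receptor expression / Probe or stimulus: DAMGO in two steps, submaximal then maximal / Compound: single concentration per test compound / Technique: kinetic Fluo4 fluorescence imaging of calcium influx / Read-out: per-well B score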
TRPC4 potent = positive allosteric modulators of TRPC4, primary screen, cell-based, mouse TRPC4beta, HEK293 mu-opioid, Fluo-4 calcium; AID 2227, 2009; DAMGO EC20, Fluo-4 Ca2+ flux; hits give high values; Short transient receptor potential channel 4 (Mus musculus), Q9QUQ5; actives 0.42% (n = 310,000); B-score at 10 µM;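 active = B-score of calcium response area above 5 SD of library B-scores, with initial fluorescence ratio within 5 SD of library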
TRPC4 spec 2 = mouse TRPC4 off-target activity of TRPC6 inhibitors, second screen; actives 42% (n = 920); HEK293 TRPC4/MOR, membrane potential dye fluorescence; channel activated by saturating DAMGO dose; shares compounds with TRPC6 inhibitor; inhibition, % at 10 µM;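 active = compounds whose fluorescence signal differed from control wells by over 3 SD, either direction, in both duplicate plates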
TRPC4 spec = mouse TRPC4 modulation by TRPC6 hits, confirmation, selectivity assay for TRPC6 inhibitor project, cell-based, HEK293 TRPC4/mu-opioid, membrane potential dye; actives 61% (n = 920); activity change, negative = inhibition, % at 10 µM; AID 2777, 2010; membrane potential fluorescence; shares compounds with TRPC6 inhibitor;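 active = rise or fall in signal beyond 3 SD of buffer-only wells in both replicate plates, either sign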;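 note: integrated kinetic ratio of fluorescence range over baseline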
HEK293 MPD ctr 2-1 = nonspecific membrane potential effects, parental HEK293, confirmation, counter-screen for TRPC6 inhibitor project, cell-based, second counter screen | shares compounds with TRPC6 inhibitor | parental HEK293 membrane potential dye fluorescence; maximal acetylcholine challenge after compound addition | actives 31% (n = 920) | signal change vs control, % at 10 µM;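 active = membrane potential signal moving either way by over 3 SD of the maximum-effect control, in both duplicate plates, meaning non-specific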
HEK293 MPD ctr-1 = membrane potential modulation in parental HEK293, confirmation, counter-screen for TRPC6 inhibitor project, cell-based | shares compounds with TRPC6 inhibitor | parental HEK293 membrane potential dye fluorescence | membrane potential signal change, % at 10 µM | actives 60% (n = 920) | AID 2780, 2010;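 active = membrane potential signal shifting up or down by more than 3 SD of buffer-only wells, on both duplicate plates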
HEK293 MPD ctr-2 = parental HEK293 membrane potential modulation, confirmation, counter-screen for TRPC6 modulator project, cell-based. shares compounds with TRPC6 inhibitor. membrane potential dye fluorescence. membrane potential signal change, % at 10 µM. actives 51% (n = 2,400). AID 488924, 2010;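 active = membrane potential signal moves up or down beyond 5 SD from buffer-only wells, on both duplicate plates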
HEK293 MPD ctr 2-2 = parental HEK293 nonspecific activity of TRPC6 modulators, second screen. shares compounds with TRPC6 inhibitor. membrane potential dye fluorescence; after compound, maximal acetylcholine stimulation. inhibition, % at 10 µM. actives 14% (n = 2,400);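 active = membrane potential signal drops by more than 5 SD from the mean control signal, in both duplicate plates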
TRPC4/MOR mod = TRPC4 modulation by TRPC6 hit compounds, confirmation, selectivity assay for TRPC6 modulator project, cell-based, HEK293 TRPC4/mu-opioid, membrane potential dye, mouse; shares compounds with TRPC6 inhibitor; membrane potential fluorescence; percent change from control (negative = decrease, positive = increase), % at 10 µM; actives 69% (n = 2,400);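 active = membrane potential signal moved up or down beyond 5 SD of buffer control wells, in both duplicate plates, actives on both sides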
TRPC4 ctr inh 2 = second check of whether TRPC6 modulators also affect mouse TRPC4. shares compounds with TRPC6 inhibitor. HEK293 TRPC4/mu-opioid, membrane potential dye fluorescence; stimulated with maximal-effect DAMGO. inhibition, % at 10 µM. actives 55% (n = 2,400);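 active = drop in membrane potential signal beyond 5 SD of the control wells in both duplicate plates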;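 note: TRPC4 counter screen for TRPC6 hits run under conditions tuned for TRPC6 not TRPC4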
TRPC6 inh conf = mouse TRPC6 channel inhibitors, confirmation, HEK293 cells, membrane potential dye, duplicate. AID 488960, 2010. shares compounds with TRPC6 inhibitor. ACh-evoked depolarization. actives 43% (n = 3,300). inhibition, % at 10 µM;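 active = fluorescence ratio falls more than 5 SD below the full-stimulation control mean, in both duplicate runs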;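 note: integrated fluorescence ratio of peak minus minimum over baseline after agonist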
TRPC6 act conf = mouse TRPC6 channel activators, confirmation, HEK293 cells, membrane potential dye, duplicate | HEK293-TRPC6 membrane potential dye fluorescence, FDSS | actives 11% (n = 2,800) | AID 488961, 2010 | activation, % at 10 µM | shares compounds with TRPC6 inhibitor;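 active = ratio signal rise beyond 5 SD above unstimulated control wells' mean, seen in both duplicate runs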
A number is an active result; . = inactive; / = not tested or not shown.

SMILES	TRPC4 agonist	TRPC6 inhibitor	TRPC6 activator	TRPC4 block	TRPC4 potent	HEK293 MPD ctr-2	HEK293 MPD ctr 2-2	TRPC4/MOR mod	TRPC4 ctr inh 2	TRPC6 inh conf	TRPC6 act conf	others
O=C(CSc1c2c(nc3ccc(Cl)cc13)CCCC2)NCCCN1CCOCC1	.	-11	.	.	.	/	/	/	/	.	.	TRPC4 spec 2=.;TRPC4 spec=.;HEK293 MPD ctr 2-1=34%;HEK293 MPD ctr-1=.
Cc1cc(NC(=O)Nc2cccc(Cl)c2)n(-c2ccccc2)n1	.	.	.	.	.	/	/	/	/	/	/
Cc1nnc2ccc(-c3cccc(NC(=O)c4ccc(Cl)nc4)c3)nn12	.	-5.8	.	.	.	.	.	-16%	37%	48%	.
Cn1c(N)c(C(=O)COC(=O)/C=C/c2ccc(S(=O)(=O)N3CCOCC3)cc2)c(=O)n(C)c1=O	.	.	.	.	.	/	/	/	/	/	/
Cc1ccc(C#CC[N+]2(C)CCCCC2)cc1	.	.	.	.	.	/	/	/	/	/	/
O=C(COc1ccccc1)Nc1cccc(-c2ccc(N3CCOCC3)nn2)c1	.	.	.	.	.	/	/	/	/	/	/
CCOC(=O)N1CCN(S(=O)(=O)c2cc(Br)cnc2N)CC1	.	-7.2	.	.	.	/	/	/	/	.	.	TRPC4 spec 2=.;TRPC4 spec=.;HEK293 MPD ctr 2-1=.;HEK293 MPD ctr-1=.
O=C(CN1CCN(S(=O)(=O)c2ccc(Br)cc2)CC1)N/N=C/c1cccs1	.	.	.	.	.	/	/	/	/	/	/
CCCn1c(NCc2ccc3c(c2)OCO3)nc2ccccc21	.	-5.2	.	.	.	.	.	8.0%	74%	44%	.
Cc1nn2c(NCCCN(C)C)c3c(nc2c1-c1ccccc1)CCCC3	.	-6.8	.	.	.	/	/	/	/	63%	.	TRPC4 spec 2=72%;TRPC4 spec=-19%;HEK293 MPD ctr 2-1=.;HEK293 MPD ctr-1=-296%
CCOC(=O)c1c(N)sc2c1CCN(CCc1ccccc1)C2	.	-5.9	.	.	.	.	.	22%	34%	.	.
Cc1ccc(C2C(C#N)=C(N)Oc3cc(N)ccc32)cc1 (stereo not given)	.	.	13	.	.	.	.	.	.	.	.
CC(C)N=c1c([N+](=O)[O-])nn(C)n1O	.	.	.	.	.	/	/	/	/	/	/
COc1ccc(NC(=O)CCCc2nnc3n(C)c(=O)c4sccc4n23)cc1	.	.	.	.	.	/	/	/	/	/	/
C=CCc1ccccc1OCC(O)CN1CCOCC1 (stereo not given)	.	.	.	.	.	/	/	/	/	/	/
COC(=O)c1c(-c2ccc3ccccc3c2)csc1NC(=O)Cc1ccc(OC)c(OC)c1	.	-5.8	.	.	.	.	.	.	.	.	.
Cc1cc(C)nc(/N=C(\N)N2CCc3ccccc32)n1	.	-6.36	.	.	.	.	.	-11.5%	46.0%	.	.
CCOC(=O)C1=C(CNCc2ccccc2Cl)NC(=O)NC1c1cccc([N+](=O)[O-])c1 (stereo not given)	.	.	.	.	.	/	/	/	/	/	/
CCOC(=O)c1sc2ncnc(N3CCN(CC)CC3)c2c1C	.	-5.5	.	.	.	-128%	.	-21%	41%	.	.
COc1ccc(/C=N/Nc2nc(N3CCCC3)nc(N3CCCC3)n2)cc1O	.	-5.5	.	.	.	.	.	.	.	.	.
O=C(Cc1ccccc1)NCC(=O)OCC(=O)c1ccc(Cl)cc1	.	.	.	.	.	/	/	/	/	/	/
COc1ccc(CNC(=O)c2ccc(Cn3cc(Br)cn3)o2)cc1	.	.	.	.	.	/	/	/	/	/	/
Cc1ccc(S(=O)(=O)n2c(N)nc3ccccc32)cc1	.	-8.4	.	.	.	/	/	/	/	64%	.	TRPC4 spec 2=.;TRPC4 spec=.;HEK293 MPD ctr 2-1=38%;HEK293 MPD ctr-1=.
COc1ccc(Br)cc1/C(C)=N/NC1=NCCN1	.	.	.	.	.	/	/	/	/	/	/
CCOC(=O)N1CCC(c2cc(=O)n3[nH]c(C)c(-c4ccc(F)cc4)c3n2)CC1	.	.	16	.	.	.	.	.	.	/	196%
Cc1cc(=O)c2ccc(C(F)(F)F)cc2[nH]1	.	.	.	.	.	/	/	/	/	/	/
CCOC(=O)c1ccc(NS(=O)(=O)c2cn(C)cn2)cc1	.	.	.	.	.	/	/	/	/	/	/
CN(CC(=O)Nc1ccc(F)c(F)c1F)C(=O)C1CCC1	.	.	.	.	.	/	/	/	/	/	/
